The source made the active and inactive calls. The calls are words filed in the database; no cut-off is given here.
How the values were obtained:
[1] = system: Plasmodium falciparum; assay: Antiplasmodial activity against D-sorbitol synchronized ring stage of chloroquine-resistant Plasmodium falciparum W2 assessed as parasite growth inhibition measured after 48 hrs by YOYO-1 dye based FACSort flow cytometry analysis; type: functional, organism-based; conditions: W2, 48 h
[2] = system: Vero; assay: Cytotoxicity against African green monkey Vero cells measured after 24 hrs by resazurin dye based fluorescence assay; type: cell-based; conditions: Chlorocebus sabaeus
[3] = Selectivity index, ratio of IC50 for African green monkey Vero cells to IC50 for D-sorbitol synchronized ring stage of chloroquine-resistant Plasmodium falciparum W2; type: toxicity; conditions: read-out: Ratio IC50
[4] = system: Heme; assay: Binding affinity to monomeric heme assessed as binding constant in HEPES buffer in aqueous DMSO solution at pH 7.4 by UV-vis spectrophotometric titration analysis
Method in brief: (§1)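 Monomeric hemin (12 μM) in 40% DMSO with 0.02 M HEPES, pH 7.4, was titrated with compound at 0–18 μM. The drop in the 401 nm monomeric-heme band was followed by UV-vis. Log K was obtained by nonlinear least-squares fitting of the titration curves. A DMSO solvent control was included.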

[5] = system: Heme; assay: Binding affinity to monomeric heme assessed as binding constant in MES buffer in aqueous DMSO solution at pH 5.6 by UV-vis spectrophotometric titration analysis
Method in brief: (§2)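 Monomeric hemin (12 μM) in aqueous DMSO with 0.02 M MES, pH 5.6, was titrated with compound at 0–16 μM. Loss of the 401 nm monomeric-heme absorbance was monitored by UV-vis. Binding constant (log K) came from nonlinear least-squares fitting of the titration curves, with a DMSO solvent control.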

[6] = system: Plasmodium falciparum; assay: Potency index, ratio of chloroquine IC50 to compound IC50 for antiplasmodial activity against D-sorbitol synchronized ring stage of chloroquine-resistant Plasmodium falciparum W2 assessed as parasite growth inhibition measured after 48 hrs by YOYO-1 dye based FACSort flow cytometry analysis; type: functional
[7] = system: Heme; assay: Binding affinity to monomeric heme assessed as heme-compound complex formation by measuring shifting and broadening of the peaks by 1H-NMR analysis
[8] = system: Heme; assay: Binding affinity to monomeric heme assessed as heme-compound complex formation at 1:1 ratio in aqueous DMSO solution at 5 micromol by mass spectrometry analysis
[9] = system: Heme; assay: Binding affinity to monomeric heme assessed as decrease in band intensity in MES buffer in aqueous DMSO solution at pH 5.6 by UV-vis spectrophotometric titration analysis; method in brief: as §2
[10] = system: Heme; assay: Binding affinity to monomeric heme assessed as decrease in band intensity in HEPES buffer in aqueous DMSO solution at pH 7.4 by UV-vis spectrophotometric titration analysis; method in brief: as §1
[11] = system: Plasmodium falciparum; assay: Antiplasmodial activity against sorbitol synchronized CQ-resistant Plasmodium falciparum W2 assessed as parasite growth inhibition after 48 hrs by SYBR Green I-based fluorescence assay; conditions: W2, 48 h

| Compound | IC50 [1] [nM] | IC50 [2] [µM] | selectivity ratio [3] | other results |
| --- | --- | --- | --- | --- |
| O=C1c2cccc3c(N4CCN(CCO)CC4)ccc(c23)C(=O)N1CCCCNc1ccnc2cc(Cl)ccc12 | 20.1 | 31.9 | 1580 | – |
| O=C1c2cccc3c(N4CCOCC4)ccc(c23)C(=O)N1CCCCCCCCNc1ccnc2cc(Cl)ccc12 | 3970 | 175 | 44.1 | – |
| O=C1c2cccc3cccc(c23)C(=O)N1CCCCNc1ccnc2cc(Cl)ccc12 | 40.7 | 7.58 | 186 | – |
| O=C1c2cccc3cccc(c23)C(=O)N1CCNc1ccnc2cc(Cl)ccc12 | 56 | 249 | 4440 | – |
| O=C1c2cccc3c(N4CCCCC4)ccc(c23)C(=O)N1CCCCNc1ccnc2cc(Cl)ccc12 | 96.1 | 33.8 | 352 | – |
| O=C1c2cccc3cccc(c23)C(=O)N1CCCNc1ccnc2cc(Cl)ccc12 | 147 | 3.14 | 21.4 | – |
| O=C1OC(=O)c2cccc3cccc1c23 [1,8-NAPHTHALIC ANHYDRIDE] | > 10000 | 505 | – | – |
| O=C1c2cccc3c(Br)ccc(c23)C(=O)N1CCCNc1ccnc2cc(Cl)ccc12 | 59.7 | 10.7 | 179 | – |
| O=C1c2cccc3c(N4CCN(CCO)CC4)ccc(c23)C(=O)N1CCCCCCCCNc1ccnc2cc(Cl)ccc12 | 215 | 171 | 797 | – |
| O=C1c2cccc3c(N4CCN(CCO)CC4)ccc(c23)C(=O)N1CCCNc1ccnc2cc(Cl)ccc12 | 15.4 | 64.8 | 4190 | log K [4]: 6.33; log K [5]: 6.06; Ratio IC50 [6]: 15; Activity [7]: Active; Activity [8]: Active; Activity [9]: Active; Activity [10]: Active |
| O=C1c2cccc3c(Br)ccc(c23)C(=O)N1CCNc1ccnc2cc(Cl)ccc12 | 53 | 7.79 | 147 | – |
| O=C1c2cccc3c(N4CCN(CCO)CC4)ccc(c23)C(=O)N1CCCCCCNc1ccnc2cc(Cl)ccc12 | 120 | 13.1 | 109 | – |
| O=C1c2cccc3c(N4CCOCC4)ccc(c23)C(=O)N1CCCCNc1ccnc2cc(Cl)ccc12 | 237 | 12.5 | 52.6 | – |
| CC(C)[C@@H](C(=O)N[C@H](Cc1ccccc1)[C@@H](O)CN1CCN(Cc2ccc(Br)cc2)CC1)N1C(=O)c2ccccc2C1=O | – | – | – | IC50 [11]: 3.01 µM |
| O=C1c2cccc3c(N4CCOCC4)ccc(c23)C(=O)N1CCCNc1ccnc2cc(Cl)ccc12 | 66.9 | 69 | 1030 | – |
| O=C1c2cccc3c(Br)ccc(c23)C(=O)N1CCCCCCCCNc1ccnc2cc(Cl)ccc12 | 562 | 177 | 315 | – |
| O=C1c2cccc3c(N4CCCCC4)ccc(c23)C(=O)N1CCNc1ccnc2cc(Cl)ccc12 | 149 | 126 | 851 | – |
| O=C1c2cccc3c(N4CCCCC4)ccc(c23)C(=O)N1CCCCCCNc1ccnc2cc(Cl)ccc12 | 130 | 185 | 1420 | – |
| O=C1c2cccc3c(N4CCOCC4)ccc(c23)C(=O)N1CCNc1ccnc2cc(Cl)ccc12 | 121 | 26.8 | 221 | – |
| O=C1c2cccc3c(N4CCCCC4)ccc(c23)C(=O)N1CCCCCCCCNc1ccnc2cc(Cl)ccc12 | 438 | 176 | 401 | – |
| O=C1c2cccc3c(Br)ccc(c23)C(=O)N1CCCCCCNc1ccnc2cc(Cl)ccc12 | 162 | 186 | 1150 | – |
| O=C1c2cccc3c(N4CCN(CCO)CC4)ccc(c23)C(=O)N1CCNc1ccnc2cc(Cl)ccc12 | 41.1 | 45.2 | 1100 | – |
| O=C1c2cccc3c(N4CCCCC4)ccc(c23)C(=O)N1CCCNc1ccnc2cc(Cl)ccc12 | 51.2 | 200 | 3910 | – |
| O=C1OC(=O)c2ccc(Br)c3cccc1c23 | > 10000 | 361 | – | – |
| O=C1c2cccc3c(N4CCOCC4)ccc(c23)C(=O)N1CCCCCCNc1ccnc2cc(Cl)ccc12 | 84.2 | 184 | – | – |
| O=C1c2cccc3c(Br)ccc(c23)C(=O)N1CCCCNc1ccnc2cc(Cl)ccc12 | 53.3 | 13.9 | 262 | – |
| O=C1c2cccc3cccc(c23)C(=O)N1CCCCCCNc1ccnc2cc(Cl)ccc12 | 390 | 218 | 560 | – |
| O=C1c2cccc3cccc(c23)C(=O)N1CCCCCCCCNc1ccnc2cc(Cl)ccc12 | 358 | 206 | 576 | – |
